Assay results as given in article PMC3609949 (Journal of the American Chemical Society, 2013).
Where a SMILES comes first, the peptide text is derived from it. The star is where a group is joined. X1 = CC[C@@]1(OC(=O)CCCS*)C(=O)OCc2c1cc1n(c2=O)Cc2cc3ccccc3nc2-1

Assay: TEM imaging of self-assembled nanostructures in water
Assay type: physicochemical
Conditions: 50 μM in water, stained with 2% uranyl acetate
Procedure, shortened: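 Negative-stain TEM using 2% aqueous uranyl acetate to enhance contrast. Most stained samples were imaged at 50 μM. Some other images were taken at 1 mM, and one panel is listed at both 50 μM and 100 μM. Filament widths are given as value ± spread.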

## CC[C@H](C)[C@H](NC(=O)[C@H](CCC(N)=O)NC(=O)[C@@H](NC(=O)CNC(=O)[C@H](CSSCCCC(=O)O[C@]1(CC)C(=O)OCc2c1cc1n(c2=O)Cc2cc3ccccc3nc2-1)NC(C)=O)C(C)C)C(=O)N[C@H](C(=O)N[C@@H](Cc1ccc(O)cc1)C(=O)N[C@@H](CCCCN)C(=O)N[C@@H](CCCCN)C(N)=O)C(C)C [mCPT-buSS-Tau] (Ac-C(X1)GVQIVYKK-NH2; N-terminus and C-terminus assumed)
  width of self-assembled filaments/nanotubes: 6.7 ± 1 nm
